Measured values reported in the RNAGym collection of RNA variant scans (doi:10.1126/science.aae0568).
Variants at the floor of the assay were thinned out.

B1: tRNA (parent)
chain: GUUCCGUUGGCGUAAUGGUAACGCGUCUCCCUCCUAAGGAGAAGACUGCGGGUUCGAGUCCCGUACGGAACG

Variants of: B1
Assay: yeast fitness relative to wild type (ratio to wild type); higher = fitter; tRNA-Arg(CCU), competitive growth, 37 C, YPD
In short: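 Variants of the tRNA-Arg(CCU) gene were chemically synthesised with a 3% per-site mutation rate across 69 sites and placed at the native genomic locus in Saccharomyces cerevisiae. Six parallel replicates of the pooled strains were competed in YPD at 37°C for 24 hours, and gene amplicons from the start and end populations were read by 100-nucleotide paired-end sequencing. Darwinian fitness relative to wild type was derived from changes in genotype frequencies. Genotypes required ≥ 100 starting reads, and estimates < 0.5 were set to 0.5.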
For GUUCCGUUGGCGCAAUGGUAACGCGUCUACCUCCUAAGGAGAAGACUGCGCGUUCGAGUCCCGUACGGAACG, the yeast fitness was 0.624. For GUUCCGUUGGCGCAAUGGUAACGCGUCUCCGUACUAAGGAGAAGACUGCGGGUUCGAGUCCCGUAAGGAACG, the yeast fitness was ≤ 0.5. In the case of GUUCCGUUGGCGCAAUGGUAAGGCGUCUCCCUCCUAACGAGAAGUCUGGGGGUUCGAGUCCCGUACGGAACG, the yeast fitness is reported as ≤ 0.5. With GUUCCGUUGGCGCAAUGGUAACGCGUCUACCUCCUAUGGAGAAGACUGAGGGUUCGAGUCCCGUACGGAACG the yeast fitness was ≤ 0.5. For GUUCCGUUGGCGCAAUGGUAACGCGUCUCCGUGCUAAGGAGAAGACUGCGGGUUCGAGUCCCGUACGGAACG, the yeast fitness was ≤ 0.5. With GUUCCGUUGGCGCAAUGGUAACGCGUCUCCCUCGUAAGGAGAAGACUGCGGGUUCGAGUCCCGUACAGAACG the yeast fitness was ≤ 0.5. In the case of GUUCCGUUGGCGCAAUGGUAACGCGUCUCCCUCCUAAGGAGAAGACUGCGGGUUUGAGUCCCGUUCGGAACG, the yeast fitness is reported as ≤ 0.5. GUUCCGUUGGCGCAAUGGUAAUGCGUUUCCCUCCUACGGAGAAGACUGCGGGUUCGAGUCCCGUACGGAACG showed a yeast fitness of 0.563. Variant GUUCCGUUGGCGCAAUGGUAACGCGUCUCCCUCCUAAGGAGAAGACUGUGGGUUCGAGUCCCGUACGGAACG has a yeast fitness of 1.01. For GUUCCGUUGGCGCAAUGGUAACGCGUCUCCCUCCUAAGGAGAAGACUGGGGGUUCGAGUCCCGUACGGAACG, the yeast fitness was 0.896. GUUCCGUUGGCGCAAUGGUAACGGGUCUCCCUCCUAACGAGAAGACUGCGGGUUCGAGUCCCGUACGGAACG showed a yeast fitness of 0.592. With GUUCCGUUGGCGCAAUGGUAACGUGUCUCCCUCCUAAGGAGAAGACUGCGGGAUCGAGUCCCGUAUGGAACG the yeast fitness was ≤ 0.5. In the case of GUUCCGUUGGCGCAAUGGUAACGCGUCUCCCUCCUAAGGAGAAGACUGGCGGUUCGAGUCCCGUUCGGAACG, the yeast fitness is reported as ≤ 0.5. For GUUCCGUUGGCGCAAUGGUAACGAGUCUCCCUCCUAAGGAGAAGACUGCGGGUUCGAGUCCCGUACGGAACG, the yeast fitness was 0.69. Work on GUUCCGUUGGCGCAAUGGUAACGUGUCUCCCUCCUAAGGAGAAGACUGCGGGUUCGAGUCCCGUACGGAACG yielded a yeast fitness of 1.01. In the case of GUUCCGUUGGCGCAAUGGUAACGCGUCUCCCUCGUAAGGAGAAGAUUGCGGGUUCGUGUGCCGUCCGGAACG, the yeast fitness is reported as ≤ 0.5. GUUCCGUUGGCGCAAUGGUAACGCGUCUCCUUCCUAAGGACAAGACUGCGGGUUCGAGUCUCGUACGGAACG gave a yeast fitness of 0.53. GUUCCGUUGGCGCAAUGGUAAUGCGUCUCCCUCCUAAGCAGAAGACUGCGGGUUCGAGUCCCGUACGGAACG gave a yeast fitness of 0.512. For GUUCCGUUGGCGCAAUGGUAAUGCGUCUCCCUCCUAACGAGAAGACUGCGGGUUCGAGUCCCGUACGGAACG, the yeast fitness was ≤ 0.5. In the case of GUUCCGUUGGCGCAAUGGUAACGCGUCUUCCUCCUAAGGAGAAGACUGCGGGUUCGAGUCCCGUACGGAACG, the yeast fitness is reported as 0.831. Variant GUUCCGUUGGCGCAAUGGUAACGCGUCUCCAUCCUAAGGAGAAGACUGCGGGUUCCAGUCCCGUACGGAACG has a yeast fitness of 0.57. With GUUCCGUUGGCGCAAUGGUAACGCGUCUCUCUUCUAAGGAGAAGACUGCGGGUUCGAGUCCCGUACGGAACG the yeast fitness was 0.537. In the case of GUUCCGUUGGCGCAAUGGUAACGCGUCUCCUUCCUAAGGAGAAGACUGCGGGUUCGACUCACGUACGGUACG, the yeast fitness is reported as ≤ 0.5. With GUUCCGUUGGCGCAAUGGUAAUGCGUUUCCCUCCUACGGAGAAGACUGCGGGUUCGAGUCCCGUACAGAACG the yeast fitness was ≤ 0.5. With GUUCCGUUGGCGCAAUGGUAACGCGUCUCGCUCCCAAGGAGAAGACUGCGGGUUCGAGUCCCGUACGGAACG the yeast fitness was ≤ 0.5. For GUUCCGUUGGCGCAAUGGUAACGCGUCUCCCUCCUAAGGAGAAGAGUGCGGGUUCGAGUCCGGUACGGAACG, the yeast fitness was ≤ 0.5. For GUUCCGUUGGCGCAAUGGUAACGCGUCUUCCUCCUAAGGAGAAGACUGCGGGUUCCAGUCCCGUACGGAACG, the yeast fitness was ≤ 0.5. With GUUCCGUUGGCGCAAUGGUAACGCGUCUCCUUCCUAAGGAGAAGACUGCGGGUUCGAGUCCCGUACGGAACG the yeast fitness was 1.01. Work on GUUCCGUUGGCGCAAUGGUAACGCGUCUCCAUCCUAAGGAGAAGACUGCGGGUUCGAGUCCCGUACGGAACG yielded a yeast fitness of 0.901. With GUUCCGUUGGCGCAAUGGUAACGCGUCUCCCUGCUAAGGAGAAGACUGCGGGUUCCAGUCCCGUACGGAACG the yeast fitness was ≤ 0.5. In the case of GUUCCGUUGGCGCAAUGGUAACGCGUCUCCCUCCUAAGGAGAAGACUGCGGGUUGGAGUCGCGUAUGGAACG, the yeast fitness is reported as ≤ 0.5. With GUUCCGUUGGCGCAAUGGUAACGCGUCUCCUUCCUAAGGAGAAGACUGCGGGUUCGAGUCCAAUACGGAACG the yeast fitness was ≤ 0.5. GUUCCGUUGGCGCAAUGGUAACGCGUCUCCCUCCUAAGGAGAAGACUGGGGGUUCGAGUCCUGUACGGAACG showed a yeast fitness of 0.533. For GUUCCGUUGGCGCAAUGGUAACGGGUCUCCCUCCUAAGGAGAAGACUGCGGGUUCGAGUGCCGUACGGAACG, the yeast fitness was ≤ 0.5. With GUUCCGUUGGCGCAAUGGUAACGCGUCUCCUUCCUAAGGAGAGGACUGCGGGUUCGAGUGCCGUACGGAACG the yeast fitness was ≤ 0.5. GUUCCGUUGGCGCAAUGGUAACGCGUCUCCCUCCUAAGGAGAAGACUGCGGGUUAGAGUCCCGUACGGUACG showed a yeast fitness of 0.624. Variant GUUCCGUUGGCGCAAUGGUAACGCGUCUCUCUUCUAAGGAGAAGACUGCGGGUUCGAGUCCCGUACGGUGCG has a yeast fitness of 0.568. With GUUCCGUUGGCGCAAUGGUAACGCGUCUCCCUACUCAGGAGAAGACUGCGGGUUCGAGUCCCCUAGGGAACG the yeast fitness was ≤ 0.5. In the case of GUUCCGUUGGCGCAAUGGUAACGCGUCUCCCUCGUAAGGAGAAGACUGCGGGUUCGAGUCCUGUACGGAACG, the yeast fitness is reported as ≤ 0.5. With GUUCCGUUGGCGCAAUGGUAACGCGUUUCCCUCCUAAGGAGAAGACUGCGGGUUCGAGUCCCGUACGGUACG the yeast fitness was 0.648. For GUUCCGUUGGCGCAAUGGUAACGCGUCUCCUUCCUAAGGAGAAGACUGCGGGUCCGACUCACGUACGGUACG, the yeast fitness was ≤ 0.5. With GUUCCGUUGGCGCAAUGGUAACGCGUCUCCUUCUUAAGGGGAAGACAGCGGGUUCGAGUCCCGUACGGAACG the yeast fitness was ≤ 0.5. In the case of GUUCCGUUGGCGCAAUGGUAACGCGUCUCCCUCCUAAGGAGAAGACUGCGGGUUAGAGUCCCGUUCGGAACG, the yeast fitness is reported as ≤ 0.5. For GUUCCGUUGGCGCAAUGGUAACGCGUCUGCCUCCUUAGGACAAGCCUGUGGGUCCGAGUCUCGUACGGAACG, the yeast fitness was ≤ 0.5. In the case of GUUCCGUUGGCGCAAUGGUAACGCGUCUCCCUACUUAGGAGAAGACUGCGGGUUCGAGUCCCGUACGGAACG, the yeast fitness is reported as ≤ 0.5. In the case of GUUCCGUUGGCGCAAUGGUAACGCGUCUCCUUCCUAAGGAGAAGACUGCGGGUUCCAGUCCCGUACGGAACG, the yeast fitness is reported as ≤ 0.5. With GUUCCGUUGGCGCAAUGGUAACGCGUCUCCCUCCUAAGGAGAAGACUGGGGGCUCGCGUCCCGUACGGAACG the yeast fitness was ≤ 0.5. In the case of GUUCCGUUGGCGCAAUGGUAACGCGUCUCCCUCCUAAGGAGAAGAUUACGGGUUCGAGUCCCGUACGGAACG, the yeast fitness is reported as 0.732. GUUCCGUUGGCGCAAUGGUAAUGCGUCUCCCUCCUAAGGAGAAGACUGCGGGUUCGAGUCCCGUACGGAACG gave a yeast fitness of 0.932. In the case of GUUCCGUUGGCGCAAUGGUAACGCGUCUCCCUCGUAAGGAGAAGACUGCGGGUUAGAGUCCCGUACGGAACG, the yeast fitness is reported as ≤ 0.5. In the case of GUUCCGUUGGCGCAAUGGUAAUGCGUCUCCCUCCUAACGAGAAGACUGCGGGUUCGAGUCCCGUACGGAUCG, the yeast fitness is reported as ≤ 0.5. In the case of GUUCCGUUGGCGCAAUGGUAACGCGUCUGCCUCCUGAGGAAAAGACUCCGGGUUCGAGUCCCGUACGGAACG, the yeast fitness is reported as ≤ 0.5. In the case of GUUCCGUUGGCGCAAUGGUAAAGAGUCUCCCUCCUAAGGAGAAGACUGCGGGUUCGAGUCCCGUACGGAACG, the yeast fitness is reported as ≤ 0.5. With GUUCCGUUGGCGCAAUGGUAAGGCGUAUCCCUCCUAAGGAGAAGACUGCGCGUUCGAGUCCCGUACGGAUCG the yeast fitness was ≤ 0.5. With GUUCCGUUGGCGCAAUGGUAACGCGUUUCCCUCCUAAGGAGAAGACUGCGGGUUAGAGUCCCGUACGGUACG the yeast fitness was ≤ 0.5. For GUUCCGUUGGCGCAAUGGUAAUGCGUCUCCCUCCUAAGGAGAAGUCUACGGGUUAGAGUCCCGUACGGAACG, the yeast fitness was ≤ 0.5. For GUUCCGUUGGCGCAAUGGUAACGCGUCUUCUUCCUAAGGAGAAGACUGCGGGUGCGAGUCCCGUUCAGAACG, the yeast fitness was ≤ 0.5. Variant GUUCCGUUGGCGCAAUGGUAACGGGUCUCCCUCCUAAGGAGAAGACUGCGGGUUCGAGUCACGUACGGAACG has a yeast fitness of 0.54. With GUUCCGUUGGCGCAAUGGUAACGCGUGUCCCUCCUAUGGAGAAGACUGCGGGUUCGAGUACCGUACGGAACG the yeast fitness was 0.727. With GUUCCGUUGGCGCAAUGGUAACGCGUCUCUCUCCUAAGGGGAAGACUGCGGGUUAGAGUCCCCUCCGGAACG the yeast fitness was ≤ 0.5. With GUUCCGUUGGCGCAAUGGUAAUGCGUUUCCCUCCUACGGAGAAGACUGCGGGUUCGGGUCCCGUACGGAACG the yeast fitness was ≤ 0.5. Variant GUUCCGUUGGCGCAAUGGUAACGCGUCUCCCUCCUAAGGAGAAGACUGCGGGUUUGAGUCCCGUACGGAACG has a yeast fitness of 0.837. For GUUCCGUUGGCGCAAUGGUAACGCGUCUCACUCCUAAAGAGAAGACUGCGGGUUAGAGUCCCGUCCGGAACG, the yeast fitness was ≤ 0.5. In the case of GUUCCGUUGGCGCAAUGGUAACGCGUCUCCCUCUUAAGGAGAAGACUGCGGGUUCGAGUCCCGUACGGAACG, the yeast fitness is reported as 0.668. For GUUCCGUUGGCGCAAUGGUAACGCGUCUCCUUCCUAAGGAGAAGACUGCGGGUUCGGGUUCCGAAAGGCACG, the yeast fitness was ≤ 0.5. With GUUCCGUUGGCGCAAUGGUAAAGCGUCUUCCUCCUAAGGAGAAGACUGCGGGUUCGAGUCCCGUACGGAACG the yeast fitness was ≤ 0.5. Work on GUUCCGUUGGCGCAAUGGUAACGCGUCUCCGUCCUAAGGAGAAGACGGCGGGGUCGAGUCUCGUACGAAACG yielded a yeast fitness of 0.591. GUUCCGUUGGCGCAAUGGUAACGCGUAUCCCUCCUAAGGAGAAGACUGCGGGUUCGAGUCCCGUACGGAACG showed a yeast fitness of 0.963. In the case of GUUCCGUUGGCGCAAUGGUAACGCGUUUCCCUCCUACGGAGAAGACUGCGGGUUCGAGUCCCGUACGGAACG, the yeast fitness is reported as ≤ 0.5. With GUUCCGUUGGCGCAAUGGUAAUGCGUCUCCCUCCUAACGAGAAGACUGCGGGUUCGUGUCCCGUACGGAACG the yeast fitness was ≤ 0.5. With GUUCCGUUGGCGCAAUGGUAAUGCGUCUCCCUCCUAACGAGAAGACUGCGGGUUCGCGUCCCGUACGGAACG the yeast fitness was 0.599. With GUUCCGUUGGCGCAAUGGUAACGCGUCUGCCUCCUAAGGAGAAGUCUGCGGGUUCGAGUCCUGUACGGAACG the yeast fitness was ≤ 0.5. GUUCCGUUGGCGCAAUGGUAACGCGUCUACCUGCCAAGGAGAAGACUGCGAGUUCGAGUCCCGUACGGAACG gave a yeast fitness of 0.503. GUUCCGUUGGCGCAAUGGUAACGCGUCUCGCUCCUAAGGAGAAGACUGCGGGUUCGAGUCCCGUACGGAACG gave a yeast fitness of 0.578. With GUUCCGUUGGCGCAAUGGUAACGCGUCUCACUCCUAAGGAGAAGACUGCGGGUUCGAGUCCCGUACGGAACG the yeast fitness was 0.825.
